In the library only some 3% were active in any assay of this set; here they are far more common.
AI-2 QS modul: modulators of Vibrio harveyi AI-2 quorum sensing system. Vibrio harveyi JMH597 AI-2 luminescence/OD600 ratio, 9 h; hits give low values; strain lacks LuxN and CqsS sensors; 0 = neutral-control median. activity change, % at 7.5 µM. 0.4% of 300,000 active; in the data active = activity change below about -75%, passing the limit was not always enough; inconclusive = no clear call, values can overlap the other calls;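 note: luminescence divided by OD600 gain over 9 h not by final OD600 alone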
HIF activator: HIF pathway transcriptional activation; activation, % at 7.5 µM (by protocol); 0.32% of 300,000 active; U2OS HRE-luciferase reporter, luminescence; normalized: DMSO 0%, desferrioxamine 100%; AID 1910;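 active = mean activation of at least 10% of the iron chelator positive control signal, with at least half of replicates also reaching 10%; inconclusive = mean and replicate majority disagree about reaching 10%; inactive = mean and most replicates under 10%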
V-ATPase pHluor: alters yeast V-ATPase proton transport. response, % at 10 µM. S. cerevisiae, pHLuorin cytosolic pH fluorescence. AID 504577. 0.37% of 350,000 active; in the data active = response mostly above about 7.3%, no sharp cut-off; inactive = mostly below about 5.4%; note: actives read high
CendR NRP1 mod: NRP-1/CendR interaction modulation. O14786. FAM-RPARPAR peptide binding to NRP-1, fluorescence polarization. inhibition, % at 25 µM. 0.85% of 360,000 active;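 active = inhibition or corrected inhibition above about 18%, plus a signal ratio from 0.5 to 1.5, limit read from the data, passing the limit was not always enough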
Target sequence (O14786 whole entry, looked up): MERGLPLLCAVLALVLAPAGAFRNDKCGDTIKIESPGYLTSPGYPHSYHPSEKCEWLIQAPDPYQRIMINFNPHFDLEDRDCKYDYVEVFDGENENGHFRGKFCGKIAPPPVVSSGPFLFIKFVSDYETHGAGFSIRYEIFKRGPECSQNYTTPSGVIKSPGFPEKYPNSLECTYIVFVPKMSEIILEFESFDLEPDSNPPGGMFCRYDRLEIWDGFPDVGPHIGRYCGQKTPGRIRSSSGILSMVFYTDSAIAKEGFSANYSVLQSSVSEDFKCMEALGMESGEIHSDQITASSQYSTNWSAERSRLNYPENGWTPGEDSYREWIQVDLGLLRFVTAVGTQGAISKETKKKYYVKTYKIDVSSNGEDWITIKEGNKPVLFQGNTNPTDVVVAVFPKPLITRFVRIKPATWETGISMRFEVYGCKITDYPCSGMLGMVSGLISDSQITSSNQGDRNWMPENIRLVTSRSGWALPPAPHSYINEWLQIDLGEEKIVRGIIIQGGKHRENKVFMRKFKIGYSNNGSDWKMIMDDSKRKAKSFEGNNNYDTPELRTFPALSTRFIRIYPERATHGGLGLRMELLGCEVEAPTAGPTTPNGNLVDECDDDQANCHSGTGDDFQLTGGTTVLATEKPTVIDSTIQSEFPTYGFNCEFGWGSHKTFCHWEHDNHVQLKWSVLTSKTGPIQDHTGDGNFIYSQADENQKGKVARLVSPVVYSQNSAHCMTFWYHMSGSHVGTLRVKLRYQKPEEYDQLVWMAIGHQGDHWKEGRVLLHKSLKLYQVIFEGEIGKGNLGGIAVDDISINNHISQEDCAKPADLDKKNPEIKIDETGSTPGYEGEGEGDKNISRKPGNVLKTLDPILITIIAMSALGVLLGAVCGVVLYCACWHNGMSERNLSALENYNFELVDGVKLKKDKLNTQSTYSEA
T cruzi repl: blocks replication of Trypanosoma cruzi; inhibition, % (no concentration beside the values); AID 1885; T. cruzi beta-gal in NIH3T3, luminescence, 90 h; 1.4% of 300,000 active;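 active = mean inhibition across valid replicates above about 55%, limit read from the data; inconclusive = mean below that limit but half or more replicates reach it; inactive = mean below it, under half of replicates reach it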;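 note: signal also drops with host cell toxicity which is not excluded here; higher percent means less beta-gal luminescence so fewer parasites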
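compound dosing = single 50 nL compound addition per well in DMSO | material = NIH/3T3 host cells with β-galactosidase reporter T. cruzi | input = 5,000 host fibroblasts per well | timing = ≥90 h infection period, 3 h prior cell attachment | read-out basis = percent inhibition of parasite-derived β-gal signal | detection = GalScreen β-gal luminescence, detergent lysis, 60 min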
CR mimetic SO: lowers age-related superoxide in aged yeast cells; S. cerevisiae aged cells, superoxide DHE fluorescence; hits give low values; superoxide response (% of plate mean), % at 10 µM; 0.18% of 330,000 active; AID 2690;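 active = superoxide response under a set limit, about three screen SD below normal, cut at about 65% in these data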;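 note: yeast aged for seven days with compound at 30 °C before DHE staining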
Numbers stand for hits; n = inactive; u = inconclusive; x = no result shown.

SMILES | AI-2 QS modul | HIF activator | V-ATPase pHluor | CendR NRP1 mod | T cruzi repl | CR mimetic SO
O=S(=O)(NCC(c1cccnc1)N1CCN(Cc2ccccc2)CC1)c1ccc(F)cc1 (stereo unspecified) | n | n | n | n | n | n
Cc1ccc(C)c(N2N=C(C(=O)Nc3nccs3)CCC2=O)c1 | n | n | n | n | n | n
COc1ccc(N2CC(NC(=O)N3CCN(c4ccccc4)CC3)CC2=O)cc1 (stereo unspecified) | n | x | n | n | n | n
CCOc1ccccc1CN1CCCC(CNC(=O)Cc2ccc(OC)cc2)C1 (stereo unspecified) | n | n | n | n | 58.8 | n
COc1ccc2nc3sc(C(=O)NCCCN4CCc5ccccc5C4)cc3cc2c1 | n | n | n | n | n | n
CC1=[N+](C)c2ccc3ccccc3c2C1(C)C | n | n | n | n | 69.4 | n
Cc1cc(NC(=O)CCC(=O)N(c2cccc(F)c2)C(C(=O)NC2CCCC2)c2ccccc2)no1 (stereo unspecified) | n | n | n | 25.6 | n | n
O=C1COc2ccc(C(=O)COC(=O)c3ccc(S(=O)(=O)C(F)F)cc3)cc2N1 | -94 | n | n | n | n | n
COc1ccc(OC)c(C(=O)c2coc3cc(Br)c(O)c(Br)c23)c1 | n | n | n | n | n | n
CN(C)CCCN(C(=O)COc1ccc(Cl)cc1)c1nc2cc3c(cc2s1)OCCO3 | n | n | n | n | 57 | n
CC1(C)Cc2c(sc(NC(=O)COc3cccc4ccccc34)c2C#N)C(C)(C)N1 | n | n | n | n | n | n
CCn1c(COc2c(C)cccc2C)nnc1SCC(=O)N1CCN(c2ccccc2)CC1 | n | n | n | 36.8 | n | n
Cc1cc(NS(=O)(=O)c2ccc(NC(=O)Cc3cccs3)cc2)no1 | -78 | n | n | n | n | n
CC(C)(CCc1ccccn1)C(=O)C(CCc1ccccn1)CCc1ccccn1 | x | x | n | n | x | x
COc1cccc(C(NC(C)=O)c2nc(-c3ccc(C)c(C)c3)cs2)c1 (stereo unspecified) | x | x | x | 34 | x | x
Cc1cc(C)c2cc(C#N)c(N3CCCN(S(=O)(=O)c4ccccc4)CC3)nc2c1 | n | n | x | x | n | n
Cc1cnc(C(=O)OCC(=O)Nc2sc3c(c2C#N)CCC3)cn1 | n | n | n | 37.8 | n | n
Cc1cc(OCC(=O)NC2CC2)c2c(C)cc(=O)oc2c1 | n | n | n | n | n | n
CC1(C(=O)NS(=O)(=O)Cc2cccc(Cl)c2)CCN1C(=O)C1(c2ccc(Cl)cc2)CC1 (stereo unspecified) | x | x | x | n | x | x
CC1CCCCC12NC(=O)N(CC(=O)N1CCN(S(=O)(=O)c3ccc4c(c3)CCC4)CC1)C2=O (stereo unspecified) | x | x | 25 | n | x | x
O=C1c2cccc3cccc(c23)C(=O)N1Cc1cccnc1 | n | n | n | n | n | n
O=C(CCc1nnc(CCCCc2ccccc2)o1)NCCc1cccnc1 | n | n | n | n | 60 | n
NS(=O)(=O)c1ccc(CCNC(=O)c2cc(-c3ccccc3)nc3ccccc23)cc1 | n | n | n | 30 | n | n
N#CCSc1nc2c(c(=O)n1Cc1ccco1)C1(CCCC1)Cc1ccccc1-2 | n | n | n | n | n | n
CN(CCS(=O)(=O)c1ccc(Cl)cc1)Cc1cccnc1 | n | 116 | n | n | n | n
SMILES | AI-2 QS modul | HIF activator | V-ATPase pHluor | CendR NRP1 mod | T cruzi repl | CR mimetic SO
Cc1cccc(NC(=O)CSc2cc(C)c(C#N)c3nc4ccccc4n23)c1 | n | n | n | n | n | n
O=C(OCc1cn([C@H]2CN(Cc3cccs3)[C@@H](c3ccccc3)C[C@@H]2O)nn1)c1ccccc1 | x | x | n | n | x | x
O=C(Cn1ncc2c([nH]c3ccccc32)c1=O)NCCc1ccc(Cl)cc1 | n | n | n | n | n | n
CC(C)CN=CC1=C(O)c2ccccc2C1=O | n | n | n | 23 | n | n
O=C(O)CCC(=O)N1CCN(c2nc(-c3ccccc3Cl)c3cc(Br)ccc3n2)CC1 | n | n | n | n | n | n
CCN(CC)S(=O)(=O)c1cccc(C(=O)NCc2ccccc2)c1 | n | n | n | n | n | n
CCCCNC(=O)CN1C(=O)COc2ccc(S(=O)(=O)N3CCCCCC3)cc21 | n | 46.1 | n | n | n | n
CCOC(=O)c1sc(NC(=O)Nc2ccccc2Cl)cc1C | n | n | n | n | 65 | n
Cc1nc(N2CCN(C)CC2)c2sc(=S)n(-c3ccccc3)c2n1 | n | n | n | n | n | n
O=C(NN1C(=O)/C(=C/c2ccc(O)cc2)SC1=S)c1ccccc1O | n | n | n | n | n | n
CC(C)Oc1ccc(CNCCC2(C(C)C)CCOC(C)(C)C2)cc1 (stereo unspecified) | n | n | n | n | 68 | n
COc1ccccc1NS(=O)(=O)c1cc(NC(=O)c2ccc(Cl)nc2)ccc1N1CCCC1 | x | x | n | n | x | n
CCCCN1CC(COCc2ccccc2)Oc2cccc(NCc3ccc(OC)cc3)c2S1(=O)=O (stereo unspecified) | x | x | n | n | x | x
CC(=O)NC(=S)Nc1ccc(S(=O)(=O)N(C)Cc2ccccc2)cc1 | n | n | n | n | 68.3 | n
O=S(=O)(Nc1ccc(S(=O)(=O)Nc2ccccc2)cc1)c1ccccc1 | n | n | n | n | n | n
Cc1ccc(-c2csc(NC(=O)CSc3nc4ccccc4c(=O)n3CCCN(C)C)n2)cc1 | n | n | n | n | n | n
CCOc1ccc(C(=O)NC(C(=O)NCCc2ccc(OC(F)F)cc2)C(C)C)cc1 (stereo unspecified) | x | n | n | 23 | n | n
COc1ccccc1NS(=O)(=O)c1cccc(NC(=O)Nc2ccc(Cl)cc2)c1 | n | n | n | n | 67 | n
CCOC(=O)c1c(C)[nH]c(C(=O)N2CCN(C(=O)OCC)CC2)c1C | n | n | n | n | n | n
CCN1CCN(C(=O)c2cc3cc(F)ccc3[nH]2)CC1 | n | n | n | n | n | n
OC[C@@H]1CN(Cc2ccccc2)C[C@H](n2cnc3c(NCc4ccc(F)cc4)ncnc32)O1 | x | x | x | n | x | x
COc1cc(CNCCc2ccccc2F)ccc1OCC(=O)N1CCCCC1 | n | n | n | n | 61.8 | n
COCCn1c(=NC(=O)c2cc(-c3cccs3)nc3ccccc23)sc2cc(S(N)(=O)=O)ccc21 | n | n | n | n | 67 | n
Cn1c(C(=O)OC(C(=O)NC2CCCCC2)c2cccnc2)cc2sccc21 (stereo unspecified) | n | n | n | n | n | n
C=CCN1c2ccccc2[C@]23C[C@@H](C(=O)OC)N=C2NC(C(=O)OC)=C(C(=O)OC)[C@H]13 | n | n | n | 33.0 | n | n
SMILES | AI-2 QS modul | HIF activator | V-ATPase pHluor | CendR NRP1 mod | T cruzi repl | CR mimetic SO
O=C(NNC(=O)C1CCCO1)c1ccccc1Cl (stereo unspecified) | n | n | n | n | n | n
O=[N+]([O-])c1cc([N+](=O)[O-])c2c(=Nc3ccccc3)n(-c3ccccc3)n(O)c2c1 | n | n | n | n | 58 | n
O=S(=O)(Nc1cccnc1)c1cccc(C(F)(F)F)c1 | n | n | n | n | n | n
CCn1nc(C)c(CN2CCCC(C(=O)c3cccc(OC(C)C)c3)C2)c1C (stereo unspecified) | n | n | n | n | 64.7 | n
O=C(O)CSc1nnnn1-c1ccc2c(c1)OCCO2 | n | n | n | n | n | n
O=C(c1ccccc1-c1ccccc1)N1CCCCC1 | n | n | n | 23 | n | n
